Data on one compound can be found in ChEMBL document CHEMBL5550188, “Detection of a Mitochondrial Fragmentation and Integrated Stress Response Using the Cell Painting Assay” (2024).

SMILES strings stand for the structures. Active and inactive are the calls of the source. No cut-off for these calls is given here.

Experiment [1] relates to U2OS. In words: Effect on mitochondrial membrane potential in human U2OS cells at 2 uM incubated for 24 hrs by TRME staining based analysis. The class given is functional, cell-based. The procedure, abridged:
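U-2OS (5 × 10³/well) were treated 24 h, then given 20 μM FCCP or 0.5% DMSO controls for 10 min. Cells were stained 30 min at 37 °C with 1 μM TMRE plus Hoechst-33342 in complete DMEM, washed, and imaged live in 0.2% BSA/PBS at 10× (TMRE ex/em 549/575 nm).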

The next experiment has as its system HEK-293T. Briefly: Upregulation of HIF1 level in HEK293T cells transfected with HIF1/luc at 2 uM incubated for 24 hrs by Renilla luciferase base assay. The class given is functional, cell-based. The note with it: Homo sapiens. The procedure, abridged:
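HEK293T were co-transfected (Lipofectamine 2000) with a PGK1-HRE-driven destabilized firefly luciferase reporter and constitutive TK-Renilla. Cells were seeded at 2.5 × 10⁴/well, then treated 24 h the next day, with 100 μM CoCl₂ and 10 μM ML228 as controls. Dual-Glo readout: firefly was normalized to Renilla and expressed as fold induction over DMSO.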

Experiment [2] has as its system U2OS. Briefly: Effect on mitochondrial respiration in human U2OS cells assessed as suppression of OCR level at 10 uM measured after 24 hrs by Seahorse analysis relative to control. The class given is functional. The procedure, abridged: (§1)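 Seahorse XFp Mito Stress Test on U-2OS, 2 × 10⁵ cells per well, seeded overnight. Assay medium was pH 7.4 DMEM with 2 mM GlutaMAX, 1 mM pyruvate and 25 mM glucose. For acute runs, compound was injected after 5 baseline reads, then 10 reads. Otherwise cells were pretreated 24 h. Then oligomycin A, FCCP and rotenone/antimycin A were added. OCR/ECAR were background-subtracted and normalized to the last baseline (100%). Mean ± SD, n = 3.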

Experiment [3] has as its system U2OS. Briefly: Induction of oxidative stress in human U2OS cells assessed as increase in mitochondrial superoxide level at 2 uM incubated for 1 hr by MitoSox Red staining based analysis. The class given is functional, cell-based. The procedure, abridged:
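U-2OS at 15,000/well were preloaded 30 min with 5 μM MitoSOX Red plus Hoechst in plain DMEM. They were then treated 60 min in complete DMEM, fixed in 0.5% paraformaldehyde, and imaged at 10×. Integrated MitoSOX intensity per cell was normalized to DMSO (0%) and 10 μM CDNB (100%). Mean ± SD, n = 3.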

The subject of experiment [4] is U2OS. In words: Effect on glycolysis in human U2OS cells assessed as increase in ECAR level at 2 to 10 uM of acute treatment by Seahorse analysis. The class given is functional, cell-based. To be noted: dose 2-10 µM. In a few lines: as §1
In experiment [5] the test system is U2OS. In words: Effect on HIF1 signaling in human U2OS cells at 2 uM incubated for 24 hrs by pathway over-representation analysis. The class given is functional, cell-based. The procedure, abridged:
(§2)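 U-2OS seeded at 1 × 10⁶ cells in T75 flasks, treated next day for 24 h at 37 °C versus DMSO. Cells were lysed by freeze–thaw, reduced with TCEP at 55 °C, alkylated with iodoacetamide, acetone-precipitated and trypsin-digested. Peptides were TMT-labelled, split into 10 fractions by high-pH C18, then run on nanoHPLC-MS/MS (orbitrap). Biological triplicates, with pathway over-representation analysis.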

Experiment [6] deals with U2OS. In words: Effect on mitochondrial dysfunction in human U2OS cells at 2 uM incubated for 24 hrs by pathway over-representation analysis. The class given is functional, cell-based. In a few lines:
as §2

Experiment [7] has as its system U2OS. Briefly: Inhibition of cell confluence in human U2OS cells at 2 uM measured after 48 hrs by PI/caspase-3/7 Green dye based analysis. The class given is functional. In a few lines:
(§3)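 U-2OS at 5000/well were incubated overnight, then given medium with compound or DMSO plus propidium iodide and CellEvent Caspase-3/7 Green. Cells were imaged hourly for 48 h by live-cell imaging. Phase confluence gave growth; red and green object confluence gave PI-positive cells and caspase-3/7 activity.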

In experiment [8] the test system is U2OS. Briefly: Induction of integrated stress response in human U2OS cells assessed as increase ATF4 level at 2 uM incubated for 24 hrs by Western blot analysis. The class given is functional, cell-based. In a few lines:
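U-2OS grown to 80% confluence in 6-well plates were treated 24 h at 37 °C versus DMSO. ATF4 was detected by immunoblotting, with vinculin as reference protein.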
On the technique in general: A western blot detects proteins with antibodies after separation by electrophoresis.

The test system of experiment [9] is U2OS. Briefly: Effect on mitochondrial respiration in human U2OS cells assessed as suppression of OCR level at 2 to 10 uM of acute treatment by Seahorse analysis. The class given is functional, cell-based. To be noted: dose 2-10 µM. In a few lines: as §1
The subject of experiment [10] is U2OS. In words: Effect on glycolysis in human U2OS cells assessed as increase in ECAR level at highest concentration measured after 24 hrs by Seahorse analysis. The class given is functional, cell-based. The procedure, abridged:
as §1

Experiment [11] has as its system U2OS. In words: Effect on mitochondrial respiration in human U2OS cells assessed as suppression of OCR level measured after 24 hrs by Seahorse analysis. The class given is functional, cell-based. The procedure, abridged: as §1
Experiment [12] deals with U2OS. In words: Induction of mitochondrial fragmentation in human U2OS cells assessed as puncta-like staining at 2 uM incubated for 20 hrs by Mito Tracker Deep Red dye based CPA assay. The class given is functional, cell-based. In a few lines:
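Cell Painting: U-2OS were seeded at 1600 cells/well, then dosed 4 h later for 20 h at 37 °C against a matched-% DMSO control. Live cells were stained 30 min with 100 nM MitoTracker Deep Red, then fixed in 3.7% formaldehyde and permeabilized with 0.1% Triton X-100. They were co-stained with phalloidin, concanavalin A, Hoechst, WGA and SYTO 14. Imaging was high-content, run as triplicate plates; features are Z-scores versus DMSO median/MAD.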

Experiment [13] concerns U2OS. In words: Effect on oxidative phosphorylation in human U2OS cells at 2 uM incubated for 24 hrs by pathway over-representation analysis. The class given is functional, cell-based. The procedure, abridged: as §2
Experiment [14] deals with U2OS. In words: Inhibition of cell confluence in human U2OS cells at 10 uM measured after 48 hrs by PI/caspase-3/7 Green dye based analysis. The class given is functional. In a few lines:
as §3

Experiment [15] has as its system U2OS. Briefly: Induction of integrated stress response in human U2OS cells assessed as increase ATF4 mRNA level at 2 uM incubated for 24 hrs by RT-qPCR analysis. The class given is functional, cell-based. In a few lines: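 U-2OS at 1 × 10⁵/well in 6-well plates were grown 24 h to ~80% confluence, then treated 24 h versus DMSO. Total RNA (DNase-treated) was reverse-transcribed and ATF4 measured by SYBR Green qPCR. Expression was calculated by ΔΔCt against GAPDH, with DMSO set to 100%. Mean ± SD, n = 3.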
On the technique in general: In qPCR the cycle at which signal appears reflects the starting amount.

Experiment [16] concerns U2OS. In words: Induction of mitochondrial network fragmentation in human U2OS cells at 2 uM incubated for 24 hrs by CellLight Mitochondria-GFP assay. The class given is functional, cell-based. The procedure, abridged:
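U-2OS were transduced with CellLight Mitochondria-GFP BacMam 2.0 one day before treatment. 3000 cells/well were seeded in chamber slides. After compound addition, live cells were imaged by confocal microscopy (488/555 nm) continuously over 24 h at 37 °C, 5% CO₂.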

As to `CCOC(=O)CCNc1cc(N2CCc3ccccc3CC2)nc(-c2ccccn2)n1`, the result with U2OS [1], in the experiment with U2OS [4], in the experiment on U2OS [5] and in the experiment with U2OS [9] was inactive. The outcome in the experiment on HEK-293T, in the experiment with U2OS [3], in the experiment on U2OS [6], in the experiment with U2OS [8], in the experiment with U2OS [10] and with U2OS [12] was Active. Further, the outcome in the experiment on U2OS [13], in the experiment with U2OS [15] and with U2OS [16] was Active. Further, the Activity with U2OS [2] was approximately 100%; in the experiment with U2OS [11], “Dose-Dependent Effect”. For the same compound, the inhibition entry in the experiment on U2OS [7] is “inactive”. The inhibition result in the experiment with U2OS [14] was “Active”.
